Where “and” joins values, the source holds several entries; their conditions need not be identical. Equal entries are not always repeated.

The assay deals with Candida glabrata growth in glycerol medium, OD600, 48 h. Kind of assay: single-agent C. glabrata growth inhibition on glycerol, dose response, glycerol medium, OD600, dry powder, set 4 (AID 624014). Summed up:
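Test system: Candida glabrata yeast cells, whole-organism growth assay; compound dosing: pin-transferred compounds; timing: compound exposure 48 h at 30 °C, static, humidified; signal: OD600 absorbance; control set: amphotericin B at 10 µM as positive control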
Consider `CCOC(=O)N1C(=O)C2(CCCCC2)N(c2ccc(C)cc2)C1=S`, for which the AC50 – broadly, the midpoint of the concentration-response curve, whichever way the signal moves – was 31.8 nM and 22.4 nM.
Consider `C/C=C/[C@@H]1[C@H]2C[C@@H](C)CC[C@@H]2C(C)=C[C@H]1C(=O)c1c(O)c(-c2ccc(O)cc2)c[nH]c1=O`, for which the AC50 is 2450 nM.
Take `CCOC(=O)N1C(=O)C2(CCCCC2)N(c2ccccc2)C1=S`: the AC50 was 19.4 nM.
For `CCOC(=O)N1C(=O)C2(CCCCC2)N(c2ccc(Cl)cc2)C1=S`, the AC50 was 13.8 nM.
Next, `CCOC(=O)N1C(=O)C2(CCCCC2)N(c2cccc(C)c2)C1=S`: 23.9 nM; `CCOC(=O)N1C(=O)C2(CCCCC2)N(c2ccc(C#N)cc2)C1=S`: 27.8 nM; `CCOC(=O)N1C(=O)C2(CCCCC2)N(c2ccc(F)cc2)C1=S`: 6.16 nM.
Take `CC1/C=C/C=C\C=C\C=C\C=C\C=C\C=C\C(O[C@H]2OC(C)C(O)C(N)C2O)CC2OC(O)(CC(O)CC(O)C(O)CCC(O)CC(O)CC(=O)OC(C)C(C)C1O)CC(O)C2C(=O)O` (stereo partly drawn): the AC50 was 602 nM.

For the origin of these results see PubChem BioAssay AID624014 (Broad Institute, 2012).
